Values after ≈ are worked out from the molar mass of the structure shown. Active and inactive are the calls of the source. No cut-off for these calls is given here.
Tests used:
Alpha glucosidase = Alpha glucosidase (Homo sapiens, UniProt O43451+P10253+P14410+Q2M2H8); assay: Inhibition of alpha-glucosidase (unknown origin) using p-nitrophenyl glycoside as substrate treated 20 mins post substrate addition measured for 1 min by spectrophotometric analysis; format: protein assay
Method in brief: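 In vitro α-glucosidase inhibition measured by a previously referenced procedure.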

Vibrio anguillarum = assay: Antibacterial activity against Vibrio anguillarum after 18 hrs by broth dilution method; format: functional
Method in brief: (§1)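 Conventional broth dilution MIC assay run on a panel of Gram-positive strains (Micrococcus lysodeikticus, Bacillus cereus, Bacillus megaterium) and Gram-negative strains (Proteus vulgaris, Vibrio anguillarum, Vibrio parahaemolyticus). Ciprofloxacin served as the positive control.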

HL-60 = assay: Cytotoxicity against human HL60 cells by MTT assay; format: functional, cell-based
Method in brief: (§2)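 Cytotoxicity tested on human HL-60, HeLa, A549 and K562 cell lines by a previously referenced method. Adriamycin was the positive control.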

K562 = assay: Cytotoxicity against human K562 cells by MTT assay; format: functional, cell-based; method in brief: as §2
HeLa = assay: Cytotoxicity against human HeLa cells by SRB assay; format: functional, cell-based; method in brief: as §2
A549 = assay: Cytotoxicity against human A549 cells by SRB assay; format: functional, cell-based; method in brief: as §2
Micrococcus luteus = assay: Antibacterial activity against Micrococcus lysodeikticus after 18 hrs by broth dilution method
Bacillus cereus = assay: Antibacterial activity against Bacillus cereus after 18 hrs by broth dilution method
Priestia megaterium = assay: Antibacterial activity against Bacillus megaterium after 18 hrs by broth dilution method
Proteus vulgaris = assay: Antibacterial activity against Proteus vulgaris after 18 hrs by broth dilution method
Vibrio parahaemolyticus = assay: Antibacterial activity against Vibrio parahaemolyticus after 18 hrs by broth dilution method; format: functional; method in brief: as §1

SMILES	IC50 (Alpha glucosidase)	MIC (Vibrio anguillarum)	MIC (Micrococcus luteus)	MIC (Bacillus cereus)	MIC (Priestia megaterium)	MIC (Proteus vulgaris)	Activity (HL-60)	Activity (K562)	Activity (HeLa)	Activity (A549)	MIC (Vibrio parahaemolyticus)
COC(OC)C1=CC2=CC(=O)[C@@](C)(O)[C@@H](OC(=O)c3c(C)cc(O)cc3O)[C@@H]2CO1	> 200 µM	> 8.28 µg/mL					inactive	inactive	inactive	inactive	
Cc1cc(O)cc(O)c1C(=O)O[C@H]1C2=COC(/C=C/CO)=CC2=CC(=O)[C@@]1(C)O	> 200 µM	> 8.28 µg/mL					inactive	inactive	inactive	inactive	
Cc1cc(O)cc(O)c1C(=O)O[C@H]1[C@@H]2COC(/C=C/C(=O)O)=CC2=CC(=O)[C@@]1(C)O	> 200 µM	> 8.28 µg/mL					inactive	inactive	inactive	inactive	
Cc1cc(O)cc(O)c1C(=O)O[C@H]1[C@@H]2COC(/C=C/[C@H](C)O)=CC2=CC(=O)[C@@]1(C)O	78.6 µM	> 8.28 µg/mL					inactive	inactive	inactive	inactive	
O=C(O)c1cn(C2CC2)c2cc(N3CCNCC3)c(F)cc2c1=O [CIPROFLOXACIN]		0.199 to 0.52 µg/mL (≈ 0.601 to 1.57 µM)	0.099 µg/mL (≈ 0.299 µM)	0.43 µg/mL (≈ 1.3 µM)	1.66 µg/mL (≈ 4.99 µM)	0.199 µg/mL (≈ 0.601 µM)					0.43 µg/mL (≈ 1.3 µM)
Cc1cc(O)cc(O)c1C(=O)O[C@H]1[C@@H]2COC(/C=C/CO)=CC2=CC(=O)[C@@]1(C)O [PINOPHILIN B]	> 200 µM	> 8.28 µg/mL					inactive	inactive	inactive	inactive	

Further lines, with some results ahead:

IC50 (Alpha glucosidase)	MIC (Vibrio anguillarum)	MIC (Micrococcus luteus)	MIC (Bacillus cereus)	MIC (Priestia megaterium)	MIC (Proteus vulgaris)	SMILES	Activity (HL-60)	Activity (K562)	Activity (HeLa)	Activity (A549)	MIC (Vibrio parahaemolyticus)
> 200 µM	> 8.28 µg/mL					COC(=O)C1=CC2=CC(=O)[C@@](C)(O)[C@@H](OC(=O)c3c(C)cc(O)cc3O)[C@@H]2CO1	inactive	inactive	inactive	inactive	
> 200 µM	> 8.28 µg/mL					COC(=O)CCC1=CC2=CC(=O)[C@@](C)(O)[C@@H](OC(=O)c3c(C)cc(O)cc3O)[C@@H]2CO1	inactive	inactive	inactive	inactive	
22.9 µM	0.26 µg/mL (≈ 0.649 µM)					Cc1cc(O)cc(O)c1C(=O)O[C@H]1[C@@H]2COC(/C=C/C=O)=CC2=CC(=O)[C@@]1(C)O	inactive	inactive	inactive	inactive	
> 200 µM						Cc1cc(O)cc(O)c1C(=O)O[C@]1(C)C(=O)C=C2C=C(/C=C/CO)OC=C2C1=O	inactive	inactive	inactive	inactive	
> 200 µM	0.26 µg/mL (≈ 0.68 µM)					C/C=C/C1=CC2=CC(=O)[C@@](C)(OC(=O)c3c(C)cc(O)cc3O)C(=O)C2=CO1	inactive	inactive	inactive	inactive	
> 200 µM	> 8.28 µg/mL					C/C=C/C1=CC2=CC(=O)[C@@](C)(O)[C@@H](OC(=O)c3c(C)cc(O)cc3O)[C@@H]2CO1	inactive	inactive	inactive	inactive	

— ChEMBL document CHEMBL4190288, “Bioactive Azaphilone Derivatives from the Fungus Talaromyces aculeatus” (J Nat Prod, 2017)
